Test results from ChEMBL document CHEMBL4765234 (J Med Chem, 2016).
The source made the active and inactive calls. No cut-off for these calls is given here.

Assays:
[1] = target: T1, Free fatty acid receptor 1 (Homo sapiens, UniProt O14842); experiment: Displacement of [3H]-TAK-875 from human recombinant full-length GPR40 expressed in human HEK293 cell membrane incubated for 2 hrs by solid scintillation counting method; type: cell membranes
[2] = target: T1, Free fatty acid receptor 1; experiment: Agonist activity at human recombinant full length GPR40 overexpressed in human HEK293 cells assessed as increase in intracellular calcium level measured over 3 mins by calcium 4 dye based FLIPR assay; type: functional, cell-based
Method in brief: (§1)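 HEK293 cells overexpressing hGPR40 (25K/well) were cultured overnight in DMEM/F12 with 0.2% FBS and geneticin. Compound was tested at 40 μM–0.1 nM final (20-point, 1% DMSO), and FLIPR fluorescence was read over 3 min.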

[3] = target: T1, Free fatty acid receptor 1; experiment: Agonist activity at human recombinant full length GPR40 overexpressed in human HEK293 cells assessed as increase in intracellular calcium level measured over 3 mins by calcium 4 dye based FLIPR assay relative to 100 uM linoleic acid; type: functional, cell-based; settings: filed as agonist; method in brief: as §1
[4] = target: T1, Free fatty acid receptor 1; experiment: Agonist activity at human recombinant full-length Prolink-tagged GPR40 fused with EA-tagged beta-arrestin expressed in human HEK293 cells assessed as induction of beta-arrestin recruitment measured after 90 mins by beta-galactosidase based PathHunter assay; type: cell-based
Method in brief: (§2)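 PathHunter β-gal complementation. Cells were incubated overnight at 5000/well in medium with 1% heat-inactivated FBS. Compound was added as a 20-point 2-fold series from a top final of 100 μM (1% DMSO) for 90 min at 37 °C, followed by detection reagents and chemiluminescence read after 1 h at rt.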

[5] = target: T1, Free fatty acid receptor 1; experiment: Agonist activity at human recombinant full-length Prolink-tagged GPR40 fused with EA-tagged beta-arrestin expressed in human HEK293 cells assessed as induction of beta-arrestin recruitment measured after 90 mins by beta-galactosidase based PathHunter assay relative to control; type: cell-based; settings: filed as agonist; method in brief: as §2
[6] = target: Free fatty acid receptor 1 (Mus musculus, UniProt Q76JU9); experiment: Agonist activity at Prolink-tagged mouse GPR40 fused with EA-tagged beta-arrestin expressed in human U2OS cells assessed as induction of beta-arrestin recruitment measured after 90 mins by beta-galactosidase based PathHunter assay; type: cell-based; method in brief: as §2
[7] = target: Free fatty acid receptor 1 (Mus musculus) (UniProt Q76JU9); experiment: Agonist activity at Prolink-tagged mouse GPR40 fused with EA-tagged beta-arrestin expressed in human U2OS cells assessed as induction of beta-arrestin recruitment measured after 90 mins by beta-galactosidase based PathHunter assay relative to control; type: cell-based; settings: filed as agonist; method in brief: as §2
[8] = target: Free fatty acid receptor 1 (Rattus norvegicus, UniProt Q8K3T4); experiment: Agonist activity at Prolink-tagged rat GPR40 fused with EA-tagged beta-arrestin expressed in human U2OS cells assessed as induction of beta-arrestin recruitment measured after 90 mins by beta-galactosidase based PathHunter assay; type: cell-based; method in brief: as §2
[9] = target: Free fatty acid receptor 1 (Rattus norvegicus) (UniProt Q8K3T4); experiment: Agonist activity at Prolink-tagged rat GPR40 fused with EA-tagged beta-arrestin expressed in human U2OS cells assessed as induction of beta-arrestin recruitment measured after 90 mins by beta-galactosidase based PathHunter assay relative to control; type: cell-based; settings: filed as agonist; method in brief: as §2
[10] = target: T1, Free fatty acid receptor 1; experiment: Agonist activity at human recombinant full length GPR40 overexpressed in human HEK293 cells assessed as increase in inositol phosphate accumulation in presence of terbium cryptate-labeled anti IP1/d2-labelled IP1 measured after 120 mins by HTRF assay; type: functional, cell-based
Method in brief: (§3)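 HEK293 hGPR40 cells (20K/well) were cultured overnight, washed, and held in IP1 stimulation buffer. IP-1 was measured by competitive HTRF immunoassay with terbium cryptate anti-IP1 mAb and d2-labelled IP1.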

[11] = target: T1, Free fatty acid receptor 1; experiment: Agonist activity at human recombinant full length GPR40 overexpressed in human HEK293 cells assessed as increase in inositol phosphate accumulation in presence of terbium cryptate-labeled anti IP1/d2-labelled IP1 measured after 120 mins by HTRF assay relative to AMG837; type: functional, cell-based; settings: filed as agonist; method in brief: as §3
[12] = target: Voltage-gated inwardly rectifying potassium channel KCNH2 (Homo sapiens, UniProt Q12809); experiment: Inhibition of human ERG
[13] = Protein binding in plasma (unknown origin) by equilibrium dialysis method; type: ADME, cell-free; settings: human, read-out: PPB
Method in brief: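 Plasma protein binding measured by equilibrium dialysis.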

[14] = target: T2, Peroxisome proliferator-activated receptor alpha (Homo sapiens) (UniProt Q07869); experiment: Displacement of [3H]-[…] from PPARalpha (unknown origin) expressed in baculovirus infected Sf9 insect cells upto 30 uM measured after 10 hrs by microbeta scintillation counting analysis; settings: dose microM <=30, time 10.0 hrs
T2 sequence (whole entry): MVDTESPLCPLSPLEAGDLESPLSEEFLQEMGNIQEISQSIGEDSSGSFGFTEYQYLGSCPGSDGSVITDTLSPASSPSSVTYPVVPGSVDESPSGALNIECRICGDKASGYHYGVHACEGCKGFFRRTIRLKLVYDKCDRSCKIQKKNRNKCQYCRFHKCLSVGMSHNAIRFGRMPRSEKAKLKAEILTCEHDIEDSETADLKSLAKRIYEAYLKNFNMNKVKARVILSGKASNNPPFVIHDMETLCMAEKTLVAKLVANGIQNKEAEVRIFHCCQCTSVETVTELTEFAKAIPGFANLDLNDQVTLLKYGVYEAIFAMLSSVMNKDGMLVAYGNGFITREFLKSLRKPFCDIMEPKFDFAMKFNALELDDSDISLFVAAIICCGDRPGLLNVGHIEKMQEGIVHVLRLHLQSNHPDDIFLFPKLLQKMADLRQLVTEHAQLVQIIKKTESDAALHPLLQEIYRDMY
Method in brief: (§4)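 Scintillation proximity assay. Sf9 lysates with baculovirus-expressed PPARα (0.3 μg), PPARδ (0.5 μg) or PPARγ (1.25 μg), each with RXRα, were bound via biotinylated DR2 oligo (0.126 nM) to streptavidin yttrium silicate beads. Buffer was HEPES pH 7.8 with KCl, MgCl2, DTT, CHAPS, 14% glycerol and salmon sperm DNA. A 3H reference agonist ligand was used, with 11 compound concentrations, for 10 h. Nonspecific binding was defined with 10000 nM unlabeled reference. Ki was derived from IC50.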

[15] = target: T3, Peroxisome proliferator-activated receptor delta (Homo sapiens) (UniProt Q03181); experiment: Displacement of [3H]-[…] from PPARdelta (unknown origin) expressed in baculovirus infected Sf9 insect cells upto 30 uM measured after 10 hrs by microbeta scintillation counting analysis; settings: dose microM <=30, time 10.0 hrs; method in brief: as §4
T3 sequence (whole entry): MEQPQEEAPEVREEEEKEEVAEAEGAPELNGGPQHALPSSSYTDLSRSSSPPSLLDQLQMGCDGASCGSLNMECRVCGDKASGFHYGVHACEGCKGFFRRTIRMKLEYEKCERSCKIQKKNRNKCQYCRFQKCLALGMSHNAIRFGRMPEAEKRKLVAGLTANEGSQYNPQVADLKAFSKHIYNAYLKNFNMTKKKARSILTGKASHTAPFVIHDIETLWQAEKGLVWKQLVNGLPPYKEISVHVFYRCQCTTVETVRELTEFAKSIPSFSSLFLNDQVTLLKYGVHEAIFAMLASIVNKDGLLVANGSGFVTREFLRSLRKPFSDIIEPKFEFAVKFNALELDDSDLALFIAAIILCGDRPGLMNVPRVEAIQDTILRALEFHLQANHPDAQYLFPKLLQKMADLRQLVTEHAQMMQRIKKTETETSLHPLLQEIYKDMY

[16] = target: T4, Peroxisome proliferator-activated receptor gamma (Homo sapiens) (UniProt P37231); experiment: Displacement of [3H]-[…] from PPARgamma (unknown origin) expressed in baculovirus infected Sf9 insect cells upto 30 uM measured after 10 hrs by microbeta scintillation counting analysis; settings: dose microM <=30, time 10.0 hrs; method in brief: as §4
T4 sequence (whole entry): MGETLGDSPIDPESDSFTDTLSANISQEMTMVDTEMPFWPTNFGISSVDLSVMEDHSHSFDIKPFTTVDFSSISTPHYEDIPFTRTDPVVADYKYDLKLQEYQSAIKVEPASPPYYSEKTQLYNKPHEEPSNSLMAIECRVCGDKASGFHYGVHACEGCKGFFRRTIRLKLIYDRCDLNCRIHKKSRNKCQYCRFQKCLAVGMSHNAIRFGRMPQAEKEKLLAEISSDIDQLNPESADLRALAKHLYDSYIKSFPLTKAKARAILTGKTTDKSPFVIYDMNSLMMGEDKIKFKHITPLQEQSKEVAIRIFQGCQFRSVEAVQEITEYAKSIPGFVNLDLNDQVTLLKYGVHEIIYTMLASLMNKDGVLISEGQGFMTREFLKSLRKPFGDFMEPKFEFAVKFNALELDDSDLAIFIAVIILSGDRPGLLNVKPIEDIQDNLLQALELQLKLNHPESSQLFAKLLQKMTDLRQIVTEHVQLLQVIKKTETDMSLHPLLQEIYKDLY

[17] = test system: Mus musculus; experiment: Hypoglycemic activity in Balb/c mouse assessed as effective dose causing reduction in blood glucose level administered orally 60 mins prior to glucose challenge measured for 60 mins by IPGTT; type: functional; settings: po, 1 h
[18] = AUC in hyperglycemic Balb/c mouse plasma at 29.4 mg/kg measured upto 60 mins; type: ADME, organism-based; parameters: dose 29.4 mg/kg, time <=60
[19] = target: Free fatty acid receptor 1 (Rattus norvegicus) (UniProt Q8K3T4); experiment: Agonist activity at GPR40 in Sprague-Dawley rat pancreatic islets assessed as induction of glucose-mediated insulin secretion measured after 90 mins in EBSS buffer by ELISA; type: tissue-based; settings: Pancreatic islet, filed as agonist
Method in brief: (§5)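 Glucose-dependent insulin secretion in mouse MIN6 cells or rat islet cells, scored as secretion above the glucose-alone level.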

[20] = target: Free fatty acid receptor 1 (Mus musculus) (UniProt Q76JU9); experiment: Agonist activity at GPR40 in mouse MIN6 cells assessed as induction of glucose-mediated insulin secretion incubated for 2 hrs by ELISA; type: cell-based; settings: filed as agonist; method in brief: as §5
[21] = Drug distribution in C57BL/6 mouse spleen at 3 microg/kg, iv administered as single dose observed at 20 to 40 mins by LC-MS/MS analysis; type: ADME, organism-based; settings: in vivo, 0.003 mg/kg, time 20-40 min, dose 3 µg/kg
Method in brief: (§6)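 Tracer microdose study in fed male C57BL/6 mice: single 3 μg/kg IV dose in 25% HP-BCD. Mice were killed by cervical dislocation, and spleen, ascending colon, skeletal muscle and plasma were sampled at 20 and 40 min.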

[22] = Drug distribution in C57BL/6 mouse colon at 3 microg/kg, iv administered as single dose observed at 20 to 40 mins by LC-MS/MS analysis; type: ADME, organism-based; settings: in vivo, 0.003 mg/kg, time 20-40 min, dose 3 µg/kg; method in brief: as §6
[23] = Protein binding in C57BL/6 mouse plasma at 3 microg/kg, iv by LC-MS/MS analysis; type: ADME, organism-based; settings: in vivo, 0.003 mg/kg, dose 3 µg/kg
[24] = AUC in hyperglycemic Balb/c mouse plasma at 1 mg/kg measured upto 60 mins; type: ADME, organism-based; parameters: dose 1 mg/kg, time <=60
[25] = test system: Rattus norvegicus; experiment: Hypoglycemic activity in Zucker fatty diabetes mellitus rat model assessed as reduction in blood glucose level at 3 mg/kg, po administered for 21 days and measured at 10 to 60 mins post glucose challenge on day 1 by OGTT; type: functional, organism-based; settings: time 21.0 day
[26] = test system: Rattus norvegicus; experiment: Hypoglycemic activity in Zucker fatty diabetes mellitus rat model assessed as increase in insulin levels in plasma at 3 mg/kg, po administered for 21 days and measured at 10 to 60 mins post glucose challenge on day 1 by OGTT; type: functional, organism-based; settings: time 21.0 day

T1 sequence (O14842 whole entry): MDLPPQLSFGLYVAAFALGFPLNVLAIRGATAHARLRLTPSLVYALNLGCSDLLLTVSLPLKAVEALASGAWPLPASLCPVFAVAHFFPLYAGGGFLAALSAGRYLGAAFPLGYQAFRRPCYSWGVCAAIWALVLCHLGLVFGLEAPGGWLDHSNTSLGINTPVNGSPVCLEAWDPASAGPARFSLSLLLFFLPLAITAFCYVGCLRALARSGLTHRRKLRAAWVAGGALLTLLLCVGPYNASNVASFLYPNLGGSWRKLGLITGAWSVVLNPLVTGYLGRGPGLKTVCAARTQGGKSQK
Sequence of Free fatty acid receptor 1 (Rattus norvegicus) (Q8K3T4 whole entry, the tested form may be a part): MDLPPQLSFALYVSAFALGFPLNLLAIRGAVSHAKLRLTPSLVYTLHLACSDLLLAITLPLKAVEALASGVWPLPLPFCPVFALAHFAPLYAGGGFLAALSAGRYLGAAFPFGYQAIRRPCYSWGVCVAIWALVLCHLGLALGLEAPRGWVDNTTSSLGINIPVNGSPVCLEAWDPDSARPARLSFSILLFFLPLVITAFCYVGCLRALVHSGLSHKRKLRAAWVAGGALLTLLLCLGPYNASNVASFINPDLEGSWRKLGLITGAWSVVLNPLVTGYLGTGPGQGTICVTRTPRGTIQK
Sequence of Free fatty acid receptor 1 (Rattus norvegicus, UniProt Q8K3T4) (Q8K3T4 whole entry, the tested form may be a part): as above
Sequence of Free fatty acid receptor 1 (Mus musculus) (Q76JU9 whole entry, the tested form may be a part): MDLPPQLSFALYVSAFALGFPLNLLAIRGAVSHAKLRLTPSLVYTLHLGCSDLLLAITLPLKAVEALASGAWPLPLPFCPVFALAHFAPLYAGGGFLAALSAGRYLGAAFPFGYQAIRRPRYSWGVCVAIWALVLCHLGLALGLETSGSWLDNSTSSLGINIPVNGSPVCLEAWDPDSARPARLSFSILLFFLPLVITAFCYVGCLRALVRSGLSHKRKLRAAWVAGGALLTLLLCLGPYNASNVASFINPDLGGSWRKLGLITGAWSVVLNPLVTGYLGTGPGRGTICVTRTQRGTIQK
Sequence of Free fatty acid receptor 1 (Mus musculus, UniProt Q76JU9) (Q76JU9 whole entry, the tested form may be a part): as above
Sequence of Voltage-gated inwardly rectifying potassium channel KCNH2 (Q12809 whole entry): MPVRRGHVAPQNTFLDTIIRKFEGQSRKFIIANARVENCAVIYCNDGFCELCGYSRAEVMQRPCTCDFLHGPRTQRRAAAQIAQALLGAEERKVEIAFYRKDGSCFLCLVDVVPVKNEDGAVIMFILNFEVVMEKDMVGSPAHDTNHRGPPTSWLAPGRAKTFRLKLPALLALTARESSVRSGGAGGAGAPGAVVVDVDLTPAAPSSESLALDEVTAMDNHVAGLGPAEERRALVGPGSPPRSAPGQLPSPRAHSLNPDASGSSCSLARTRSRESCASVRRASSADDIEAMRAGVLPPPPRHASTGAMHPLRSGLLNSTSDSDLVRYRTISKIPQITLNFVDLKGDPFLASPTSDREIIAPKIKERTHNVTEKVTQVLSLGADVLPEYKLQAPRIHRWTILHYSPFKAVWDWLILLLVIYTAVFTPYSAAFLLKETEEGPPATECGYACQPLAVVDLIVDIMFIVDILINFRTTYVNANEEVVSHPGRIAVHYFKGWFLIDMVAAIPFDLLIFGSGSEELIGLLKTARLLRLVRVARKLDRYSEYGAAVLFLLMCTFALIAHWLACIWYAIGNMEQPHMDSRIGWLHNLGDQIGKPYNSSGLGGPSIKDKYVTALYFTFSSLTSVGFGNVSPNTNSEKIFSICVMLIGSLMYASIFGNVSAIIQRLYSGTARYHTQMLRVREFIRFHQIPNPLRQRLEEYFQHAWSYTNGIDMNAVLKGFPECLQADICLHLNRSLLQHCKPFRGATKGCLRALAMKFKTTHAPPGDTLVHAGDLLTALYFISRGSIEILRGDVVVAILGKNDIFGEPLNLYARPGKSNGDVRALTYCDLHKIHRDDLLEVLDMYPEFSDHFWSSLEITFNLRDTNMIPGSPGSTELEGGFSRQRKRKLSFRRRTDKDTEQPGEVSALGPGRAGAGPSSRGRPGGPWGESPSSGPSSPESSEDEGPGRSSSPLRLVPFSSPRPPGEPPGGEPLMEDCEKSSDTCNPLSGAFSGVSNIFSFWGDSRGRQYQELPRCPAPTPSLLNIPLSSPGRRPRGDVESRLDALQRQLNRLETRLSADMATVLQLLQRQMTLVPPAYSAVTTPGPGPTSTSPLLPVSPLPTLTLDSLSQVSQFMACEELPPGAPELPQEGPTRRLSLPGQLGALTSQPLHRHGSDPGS

Compound	EC50 [6]	Emax [7]	EC50 [8]	Emax [9]	fraction unbound [13]	Activity [14]	Activity [15]	Activity [16]	Ki [1]	EC50 [2]	Emax [3]	EC50 [4]	Emax [5]	EC50 [10]	Emax [11]	ED90 [17]	other results
Cc1cc(OCCCS(C)(=O)=O)cc(C)c1-c1cccc(COc2ccc3c(c2)OC[C@H]3CC(=O)O)c1					< 0.01	inactive	inactive	inactive								29.4 mg/kg	AUC at 1 h [18]: 7370 ng·h/mL
CN(CCOc1ccc(CC2SC(=O)NC2=O)cc1)c1ccccn1 (centres undefined)																	Activity [25]: inactive; Activity [26]: inactive
CC#C[C@H](CC(=O)O)c1ccc(OCc2ccc(CN3CCC4(C=Cc5ccccc54)CC3)cc2)cc1F	120 nM	113%	420 nM	112%	< 0.01	inactive	inactive	inactive	410 nM	440 nM	61%	680 nM	102%	190 nM	160%		

Second part, led by results:

EC50 [6]	Emax [7]	EC50 [8]	Emax [9]	fraction unbound [13]	Activity [14]	Activity [15]	Activity [16]	Compound	Ki [1]	EC50 [2]	Emax [3]	EC50 [4]	Emax [5]	EC50 [10]	Emax [11]	ED90 [17]	other results
1.4 nM	128%	3 nM	119%	< 0.01	inactive	inactive	inactive	CC#C[C@@H](CC(=O)O)c1ccc(OCc2ccc(CN3CCC4(C=Cc5ccccc54)CC3)c(OC)c2)cc1	2.5 nM	17 nM	61%	10 nM	140%	7.4 nM	345%		Ki [12]: 6300 nM
1.5 nM	137%	3.2 nM	148%	< 0.01	inactive	inactive	inactive	CC#C[C@@H](CC(=O)O)c1ccc(OCc2cccc(-c3ccc(C(F)(F)F)cc3)c2)cc1								1 mg/kg	Activity [19]: Active; Activity [20]: Active; Drug uptake [21]: Not Active; Drug uptake [22]: Not Active; PPB [23]: Active; AUC at 1 h [24]: 33900 ng·h/mL
